This is a sample that favours compounds with a hit; in the whole collection about 5.7% have one here.
Calb FLC: C. albicans growth modulation with fluconazole. C. albicans CaCi-2 (fluconazole-resistant clinical isolate) + fluconazole, Alamar Blue growth, 48 h. growth inhibition, % (no concentration beside the values). hit rate 0.57% among 300,000;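 active = growth inhibition above about 58% in most replicates, limit read from the data, passing the limit was not always enough; inconclusive = exactly half the replicates above a set limit; inactive = most replicates below a set limit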;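 also: all wells also contain fluconazole at 8 µg/ml as a sub-toxic cotreatment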
T cruzi inh: T. cruzi replication inhibition; T. cruzi beta-gal in NIH3T3, luminescence, 90 h; inhibition, % (no concentration beside the values); hit rate 1.4% among 300,000; AID 1885;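 active = mean inhibition across valid replicates above about 55%, limit read from the data; inconclusive = mean below that limit but half or more replicates reach it; inactive = mean below it, under half of replicates reach it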;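 also: signal also drops with host cell toxicity which is not excluded here; higher percent means less beta-gal luminescence so fewer parasites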
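Material: NIH/3T3 host cells with β-galactosidase reporter T. cruzi; Input: 5,000 host fibroblasts per well; Medium: DMEM, 2% fetal bovine serum; Compound: 50 nL DMSO compound solution per well; Schedule: 3 h host attachment, then at least 90 h co-culture; Detection: luminescent β-galactosidase signal after 60 min lysis.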
Mdm2-MdmX inh: disrupts the human Mdm2-MdmX interaction | SaOS-2 split-luciferase Mdm2/MdmX complementation, luminescence | hit rate 3% among 330,000 | O15151+Q00987 | inhibition, % at 8 µM;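 active = inhibition of at least 50% at 8 µM in the primary screen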
Target sequence (O15151 whole entry, looked up): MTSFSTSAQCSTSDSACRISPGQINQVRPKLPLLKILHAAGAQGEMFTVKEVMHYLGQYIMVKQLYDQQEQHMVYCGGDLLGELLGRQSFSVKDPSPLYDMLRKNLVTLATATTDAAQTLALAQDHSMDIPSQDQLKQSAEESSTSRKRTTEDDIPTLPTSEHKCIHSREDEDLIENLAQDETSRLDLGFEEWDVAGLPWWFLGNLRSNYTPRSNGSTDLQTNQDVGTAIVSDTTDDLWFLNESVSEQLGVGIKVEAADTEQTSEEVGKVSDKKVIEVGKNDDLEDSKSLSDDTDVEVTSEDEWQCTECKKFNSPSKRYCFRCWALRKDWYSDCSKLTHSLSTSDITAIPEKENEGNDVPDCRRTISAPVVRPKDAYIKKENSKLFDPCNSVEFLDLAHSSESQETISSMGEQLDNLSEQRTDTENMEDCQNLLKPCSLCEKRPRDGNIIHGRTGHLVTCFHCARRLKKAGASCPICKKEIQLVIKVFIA
Target sequence (Q00987 whole entry, looked up): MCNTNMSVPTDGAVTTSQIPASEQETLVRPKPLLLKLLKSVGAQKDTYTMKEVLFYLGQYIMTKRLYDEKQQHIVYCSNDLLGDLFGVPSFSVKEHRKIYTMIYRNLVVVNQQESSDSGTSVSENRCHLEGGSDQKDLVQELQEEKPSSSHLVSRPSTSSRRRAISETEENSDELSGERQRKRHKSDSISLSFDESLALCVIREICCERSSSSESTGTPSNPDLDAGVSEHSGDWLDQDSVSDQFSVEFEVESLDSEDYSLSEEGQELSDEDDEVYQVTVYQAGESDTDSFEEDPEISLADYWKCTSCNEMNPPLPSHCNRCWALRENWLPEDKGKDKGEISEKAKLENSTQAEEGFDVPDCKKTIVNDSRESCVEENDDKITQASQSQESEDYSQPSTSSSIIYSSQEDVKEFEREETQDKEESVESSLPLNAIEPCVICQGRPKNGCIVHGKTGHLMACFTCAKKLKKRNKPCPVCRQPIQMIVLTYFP
SKKanGAS inh: blocks kanamycin growth of S. pyogenes SKKanGAS strain; BacTiter-Glo, 6 h; inhibition, % at 7.5 µM; hit rate 1.3% among 300,000; AID 1662;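 active = mean replicate score, as percent of positive control median, at least 50; inconclusive = mean below 50 but one replicate at or above 50; inactive = mean and every replicate below 50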;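 also: strain carries kanamycin resistance gene driven by streptokinase promoter and grows in 40 µg/ml kanamycin; loss of luminescence reflects streptokinase promoter inhibition or plain growth inhibition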
CSC inhib: cancer stem cell inhibition; cancer stem cell-like cells viability, luminescence; inhibition, % at 7.5 µM; hit rate 1.1% among 300,000; AID 2717; in the data active = inhibition above about 75%; inconclusive = no clear call, values can overlap the other calls; tested in HMLE shEcad cells
Beta apoptosis: beta cell apoptosis inhibition | protection from apoptosis, % (concentration not given with the values) | AID 435005 | INS-1E cytokine-induced death, ATP luminescence, 48 h; percent of positive-control rescue, neutral wells zero | hit rate 0.8% among 300,000;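 active = Every replicate reaches about 75%, or at least half do and their mean reaches it too, limit read from the data; inconclusive = At least half of replicates reach the limit but their mean does not; inactive = Under half of replicates reach the limit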;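 also: higher means more ATP so stronger rescue from cytokine killing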
Mdm2 MdmX conf: human Mdm2/MdmX binding inhibition, confirmed | inhibition, % at 8 µM | hit rate 55% among 10,000 | AID 489028 | shares compounds with Mdm2-MdmX inh | luminescent assay; in the data active = inhibition above about 40%
Full FLuc ctr: counter-screen for Mdm2/MdmX inhibitors: full-length luciferase | hit rate 77% among 6,200 | SaOS-2 full-length luciferase counterscreen, luminescence | inhibition, % at 8 µM | shares compounds with Mdm2-MdmX inh;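 active = mean inhibition at 8 µM reaching about 37%, which flags the compound as non-specific, limit read from the data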;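 also: p53-null SaOS-2 cells with luciferase driven by a doxycycline-inducible promoter; compound on cells about two nights before reading with doxycycline added after day one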
Each line names hits and unclear results; the compound was inactive in the other large screens (follow-up assays come after a bar, where shown).

O=C(NCc1ccccc1)C1=C[C@@H](c2csc3ccccc23)C[C@@H](OCc2ccc(CO)cc2)O1	Mdm2-MdmX inh 72, Beta apoptosis 123 | Mdm2 MdmX conf inactive
CCOC(=O)c1c(C)n(-c2ccc(C)cc2)c2c(C(C(C)=O)C(=O)O)c(Br)c(O)c(O)c12 (configuration not stated)	none
O=C(O)C1=C[C@H](c2csc3ccccc23)C[C@H](OCc2ccc(CO)cc2)O1	none
O=C(COc1ccc(F)cc1)Nc1nc(-c2ccccn2)cs1	Calb FLC 90, Mdm2-MdmX inh 64, SKKanGAS inh 69 | Mdm2 MdmX conf 70 | Full FLuc ctr 62
CCOc1ccc2nc(NC(=O)CC3Oc4ccccc4NC3=O)sc2c1 (configuration not stated)	Mdm2-MdmX inh 62 | Mdm2 MdmX conf inactive | Full FLuc ctr 63
Cc1c(-c2ccc(/C=N/NC(=O)C(=O)Nc3ccccc3F)o2)cccc1[N+](=O)[O-]	Mdm2-MdmX inh 56 | Mdm2 MdmX conf inactive
COc1cc(C(=O)N[C@H](C(=O)OCC(=O)NC2CCCCCC2)C(C)C)cc(OC)c1OC	none (no result: Calb FLC, T cruzi inh, SKKanGAS inh)
COc1ccccc1-n1c(SCC(=O)N2CCOCC2)nc(O)cc1=O	none
CCC1(CC)NC(=O)N(CC(=O)Nc2ccc(C)cc2C)C1=O	none (no result: Calb FLC, T cruzi inh, SKKanGAS inh)
CC(c1ccccc1)N1C(=O)/C(=C/c2ccncc2)SC1=S (configuration not stated)	Mdm2-MdmX inh 67, CSC inhib 85 (no result: Beta apoptosis) | Mdm2 MdmX conf inactive
Fc1ccc(C2c3[nH]c4ccccc4c3CCN2Cc2cccn2-c2ncccn2)cc1 (configuration not stated)	T cruzi inh 69.7, Mdm2-MdmX inh 78.2 | Mdm2 MdmX conf 61.5 | Full FLuc ctr 61.5
CC(/C=C1\SC(=O)N(CC(=O)Nc2ccc(O)cc2)C1=O)=C\c1ccccc1	SKKanGAS inh inconclusive
COc1ccc(NC(=O)Cn2nnc(C(=O)NCc3ccc(C)cc3)c2N)cc1Cl	Mdm2-MdmX inh 53.2 (no result: Beta apoptosis) | Mdm2 MdmX conf inactive
Cc1ccc2nc(N/N=C\c3ccc([N+](=O)[O-])o3)nc(-c3ccccc3)c2c1	T cruzi inh 80, Mdm2-MdmX inh 67, SKKanGAS inh 100 (no result: Beta apoptosis) | Mdm2 MdmX conf inactive
COc1cc2c(cc1NC(=O)c1cccc([N+](=O)[O-])c1)oc1ccccc12	Mdm2-MdmX inh 71.0 | Mdm2 MdmX conf inactive
COc1ccc(-n2nnnc2SCC(=O)Nc2cc(OC)c([N+](=O)[O-])cc2C)cc1	Mdm2-MdmX inh 52 | Mdm2 MdmX conf inactive
O=C(C1=C[C@H](c2ccccc2)C[C@H](OCCCCO)O1)N1CCN(Cc2ccccc2)CC1	T cruzi inh inconclusive
Cc1cc(NC(=O)c2cncc(Br)c2)ccc1NC(=O)c1cc2ccccc2o1	Mdm2-MdmX inh 74 | Mdm2 MdmX conf 51 | Full FLuc ctr inactive
CC(NC(=O)c1ccc(Cl)cc1)c1nnc(SCC(=O)NC2=NCCS2)n1C (configuration not stated)	none
S=C(Nc1ccccc1)Nc1nc2ccccc2n1CCOc1ccc(Cl)cc1	Calb FLC 92, Mdm2-MdmX inh 84, CSC inhib active | Mdm2 MdmX conf 41 | Full FLuc ctr 68
Cc1nc2sccn2c(=O)c1S(=O)(=O)Nc1ccc(N2CCN(S(C)(=O)=O)CC2)cc1	none
c1ccc2c(c1)nnn1c3ccccc3nc21	none
CN(CC(=O)Nc1cccc(F)c1)C(=O)CCc1nc2sc3c(c2c(=O)[nH]1)CCCC3	none (no result: Beta apoptosis)
COc1ccc(-c2sc3ccccc3c2-c2ccc(OCCN3CCCCC3)cc2)cc1	Mdm2-MdmX inh 88, CSC inhib 139, Beta apoptosis 103 (no result: Calb FLC, T cruzi inh, SKKanGAS inh) | Mdm2 MdmX conf inactive
CCc1ccccc1Nc1nc(N)nc(COC(=O)c2cccn2C)n1	Mdm2-MdmX inh 54 | Mdm2 MdmX conf 62 | Full FLuc ctr 196
Cc1ccc(CNC(=O)Cc2ccc(-c3ccccc3)cc2)cc1	Mdm2-MdmX inh 58 | Mdm2 MdmX conf 61 | Full FLuc ctr 73
COc1ccccc1OCC(=O)NC1CC(C)(C)NC(C)(C)C1	none (no result: Beta apoptosis)
CCOC(=O)c1ccc(Nc2cc(C)nc(-c3ccccc3)n2)cc1	Mdm2-MdmX inh 56, CSC inhib 97 | Mdm2 MdmX conf 66 | Full FLuc ctr 57
O=C1CC2(CCN(C(=O)c3ccc(F)c(F)c3)CC2)Oc2ccccc21	none (no result: Beta apoptosis)
O=C(CN1C(=O)/C(=C\c2ccc(F)cc2)Oc2ccccc21)N1CCN(c2ccccn2)CC1	Mdm2-MdmX inh 79.3 | Mdm2 MdmX conf inactive | Full FLuc ctr 78.5
O=S(=O)(Nc1ccncc1)c1cc(Cl)c(Cl)cc1Cl	none
O=P(CCCCCCCCCP(=O)(c1ccccc1)c1ccccc1)(c1ccccc1)c1ccccc1	T cruzi inh 60.8, Mdm2-MdmX inh 65.6 (no result: Beta apoptosis) | Mdm2 MdmX conf inactive
COc1cc(C(=O)NC2CCCc3ccccc32)cc(OC)c1OC (configuration not stated)	none
O=C(Nc1ccccc1C(=O)O)c1cc(S(=O)(=O)N2CCOCC2)c(Br)s1	none
C[C@@H](C(=O)Nc1nc(-c2ccccn2)cs1)N1C(=O)C2CCCCC2C1=O (some centres not stated)	none
Cc1cccc(N2CCN(C(=S)Nc3ccc4nc(N5CCN(C)CC5)cc(C)c4c3)CC2C)c1 (configuration not stated)	Mdm2-MdmX inh 88, CSC inhib inconclusive | Mdm2 MdmX conf 60 | Full FLuc ctr 65
O=C(Nc1cccc(Cl)c1)Nc1nnc(-c2ccncc2)s1	Mdm2-MdmX inh 100, Beta apoptosis 100 | Mdm2 MdmX conf 98 | Full FLuc ctr 56
CCOc1ccc(S(=O)(=O)N(CC)CC(=O)NCc2ccncc2)cc1C	none
COc1ccc2[nH]c3c(N4CCc5ccccc5C4)ncnc3c2c1	Mdm2-MdmX inh 75.9 | Mdm2 MdmX conf 50.0 | Full FLuc ctr 62.9
CCCCn1c(N)c(N(Cc2ccccc2OC)C(=O)c2ccc([N+](=O)[O-])s2)c(=O)[nH]c1=O	none (no result: CSC inhib)
COc1cc(/C=C/C(=O)c2ccc(Cl)s2)cc(OC)c1O	Mdm2-MdmX inh 65.3 | Mdm2 MdmX conf 51.2 | Full FLuc ctr 44.8
O=[N+]([O-])c1cccc(-c2ccc(/C=N/Nc3nc(N4CCCCC4)nc(N4CCCCC4)n3)o2)c1	T cruzi inh inconclusive (no result: CSC inhib)
CCCCn1c(=O)[nH]c(=O)c2c1nc(-c1ccc3ccccc3c1)n2CC	none
COc1cc(NC(=S)N2CCN(C(c3ccccc3)c3ccccc3)CC2)cc(OC)c1	Mdm2-MdmX inh 67.5 | Mdm2 MdmX conf inactive
S=C1NC2=C(CCCC2=C2SCCS2)C(c2ccccc2)N1 (configuration not stated)	Mdm2-MdmX inh 65 | Mdm2 MdmX conf inactive
COC(=O)[C@H]1C[C@@H]1[C@H](N)c1ccccc1	none (no result: Beta apoptosis)

Assay outcomes: PubChem, several laboratories
